Experimental data as given in ChEMBL document CHEMBL1287673, “Neo-tanshinlactone inspired synthesis, in vitro evaluation of novel substituted benzocoumarin derivatives as potent anti-breast cancer agents” (Bioorg Med Chem Lett, 2010).
The source made the active and inactive calls. The rule behind the calls is not given here.

Tests used:
[1] = tested on: MCF7; assay: Cytotoxicity against human MCF7 cells expressing estrogen receptor assessed as loss of cell viability at 10 uM after 16 hrs by MTT assay; format: functional, cell-based
Outline: (§1)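 1 × 10⁵ MCF-7 cells at 70–80% confluence exposed 16 h to increasing compound concentrations; growth inhibition read by MTT as percent (Total/Control); tamoxifen positive control; n = 9.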

[2] = tested on: MCF7; assay: Induction of apoptosis in human MCF7 cells expressing estrogen receptor assessed as increase in caspase activity at 10 uM after 16 hrs; format: functional, cell-based
Outline: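 1 × 10⁴ MCF-7 cells/well at 70–80% confluence grown 16 h, then 10 µM compound for 16 h. General (homogeneous) caspase activity read fluorometrically, excitation 465 nm, emission 520 nm; compared with negative control.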

[3] = tested on: MCF7; assay: Cytotoxicity against human MCF7 cells expressing estrogen receptor assessed as loss of cell viability after 16 hrs by MTT assay; format: functional, cell-based; outline: as §1
[4] = Cytotoxicity activity against Sprague-Dawley rat osteoblast cells at 20 uM by MTT assay; format: cell-based
Outline: (§2)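 Primary osteoblasts, 3 × 10³ cells/well, treated with 10 or 20 µM compound; viability and cell number read by MTT; n = 9.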

[5] = tested on: MCF7; assay: Induction of apoptosis in human MCF7 cells expressing estrogen receptor at 10 uM after 24 hrs using annexin-V FITC and propidium iodide staining by flow cytometry; format: functional, cell-based
Outline: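 MCF-7 (5 × 10⁵ cells) at 70–80% confluence held 24 h in DMEM/10% FBS with or without 10 µM compound. Harvested, stained with Annexin-V-FITC and PI, and read by flow cytometry as % apoptotic (Annexin-positive/PI-negative) and necrotic (PI-positive) cells.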

[6] = tested on: MCF7; assay: Cell cycle arrest in human MCF7 cells expressing estrogen receptor assessed as accumulation at G1/G0 phase at 10 uM after 24 hrs using propidium iodide staining by flow cytometry; format: functional, cell-based
Outline: (§3)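 MCF-7, 5 × 10⁵ cells/well at 70–80% confluence, serum-starved, then 10 µM compound for 24 h in phenol red-free medium. Cells fixed in 70% ethanol, rehydrated in PBS, and stained with PI (50 µg/ml) plus ribonuclease A (100 µg/ml). Flow cytometry gives % of cells in each cycle phase.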

[7] = tested on: MCF7; assay: Anticancer activity against human MCF7 cells expressing estrogen receptor by MTT assay; format: functional, cell-based
[8] = Cytotoxicity activity against Sprague-Dawley rat osteoblast cells at 10 uM by MTT assay; format: cell-based; outline: as §2
[9] = tested on: MCF7; assay: Induction of apoptosis in human MCF7 cells expressing estrogen receptor assessed as cytoplasmic condensation at 10 uM after 18 hrs by Hoechst 33342 staining; format: functional, cell-based
Outline: (§4)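 MCF-7 at 70–80% confluence given 10 µM compound for 18 h in complete growth medium, then Hoechst 33342 stained and imaged with a ×40 objective. Apoptotic nuclei scored by shape and intensity and normalized to control; tamoxifen positive control.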

[10] = tested on: MCF7; assay: Induction of apoptosis in human MCF7 cells expressing estrogen receptor assessed as presence of apoptotic body at 10 uM after 18 hrs by Hoechst 33342 staining; format: functional, cell-based; outline: as §4
[11] = tested on: MCF7; assay: Induction of apoptosis in human MCF7 cells expressing estrogen receptor assessed as presence of nuclear fragmentation at 10 uM after 18 hrs by Hoechst 33342 staining; format: functional, cell-based; outline: as §4
[12] = tested on: MCF7; assay: Cell cycle arrest in human MCF7 cells expressing estrogen receptor assessed as accumulation at G2 phase at 10 uM after 24 hrs using propidium iodide staining by flow cytometry; format: functional, cell-based; outline: as §3
[13] = tested on: MCF7; assay: Cytotoxicity against human MCF7 cells expressing estrogen receptor assessed as loss of cell viability at 20 uM after 16 hrs by MTT assay; format: functional, cell-based; outline: as §1

| IC50 [7] [µM] | SMILES | further results |
| --- | --- | --- |
| 3.8 | CN/C=C1/C=C(C=O)c2c(ccc3c(C)cc(=O)oc23)C1=O | Activity [1]: Toxic; Activity [2]: Active; Activity [3]: Dose-dependent effect; Activity [4]: Non-toxic; Activity [5]: Active; Activity [6]: Active; Activity [8]: Non-toxic; Activity [9]: Active; Activity [10]: Active; Activity [11]: Active |
| > 100 | CCCCN/C=C1C=C(/C=C/C(=O)c2ccc(C)cc2)c2c(ccc3c(C)cc(=O)oc23)C/1=O |  |
| 35 | Cc1ccc(C(=O)/C=C/C2=CC(=C/NC(C)C)/C(=O)c3ccc4c(C)cc(=O)oc4c32)c(C)c1 |  |
| 40 | CCCCN/C=C1C=C(/C=C/C(=O)c2ccc(O)cc2)c2c(ccc3c(C)cc(=O)oc23)C/1=O |  |
| 130 | Cc1cc(=O)oc2c3c(ccc12)C(=O)/C(=C\NC(C)C)C=C3C=O |  |
| > 100 | Cc1ccc(C(=O)/C=C/c2cc(C=O)c(O)c3ccc4c(C)cc(=O)oc4c23)c(C)c1 |  |
| > 100 | CCN/C=C1C=C(/C=C/C(=O)c2ccc(C)cc2)c2c(ccc3c(C)cc(=O)oc23)C/1=O |  |
| 100 | CCCCN/C=C1C=C(/C=C/C(=O)c2ccccc2)c2c(ccc3c(C)cc(=O)oc23)C/1=O |  |
| 85 | CCN/C=C1C=C(/C=C/C(=O)c2ccc(O)cc2)c2c(ccc3c(C)cc(=O)oc23)C/1=O |  |
| 20 | Cc1cc(=O)oc2c3c(ccc12)C(=O)/C(=C\NC(C)(C)C)C=C3C=O |  |
| 30 | CCN/C=C1C=C(/C=C/C(=O)c2ccc(OC)cc2)c2c(ccc3c(C)cc(=O)oc23)C/1=O |  |
| > 100 | Cc1cc(=O)oc2c3c(ccc12)C(=O)/C(=C\NC(C)C)C=C3/C=C/C(=O)c1ccccc1 |  |
| 11.8 | CC/C(=C(\c1ccccc1)c1ccc(OCCN(C)C)cc1)c1ccccc1 [TAMOXIFEN] |  |
| 92 | Cc1cc(=O)oc2c3c(ccc12)C(=O)/C(=C\NC(C)(C)C)C=C3/C=C/C(=O)c1ccccc1 |  |
| 6.5 | CCCCN/C=C1/C=C(C=O)c2c(ccc3c(C)cc(=O)oc23)C1=O | Activity [2]: Active; Activity [3]: Dose-dependent effect; Activity [4]: Non-toxic; Activity [8]: Non-toxic; Activity [9]: Active; Activity [10]: Active; Activity [12]: Active; Activity [11]: Active |
| > 100 | Cc1cc(=O)oc2c1ccc1c(O)c(C=O)cc(C=O)c12 |  |
| 32 | Cc1cc(=O)oc2c3c(ccc12)C(=O)/C(=C\NC(C)C)C=C3/C=C/C(=O)c1ccc(O)cc1 |  |
| > 100 | Cc1cc(=O)oc2c3c(ccc12)C(=O)/C(=C\NC(C)(C)C)C=C3/C=C/C(=O)c1ccc(O)cc1 |  |

| IC50 [7] [µM] | SMILES | further results |
| --- | --- | --- |
| > 100 | Cc1ccc(C(=O)/C=C/c2cc(C=O)c(O)c3ccc4c(C)cc(=O)oc4c23)cc1 |  |
| 92 | CCCCN/C=C1C=C(/C=C/C(=O)c2ccc(OC)cc2)c2c(ccc3c(C)cc(=O)oc23)C/1=O |  |
| 87 | CCN/C=C1C=C(/C=C/C(=O)c2ccccc2)c2c(ccc3c(C)cc(=O)oc23)C/1=O |  |
| 97 | Cc1ccc(C(=O)/C=C/C2=CC(=C/NC(C)(C)C)/C(=O)c3ccc4c(C)cc(=O)oc4c32)cc1 |  |
| > 100 | COc1ccc(C(=O)/C=C/C2=CC(=C/NC(C)(C)C)/C(=O)c3ccc4c(C)cc(=O)oc4c32)cc1 |  |
| 7.9 | CCCN/C=C1/C=C(C=O)c2c(ccc3c(C)cc(=O)oc23)C1=O | Activity [2]: Active; Activity [3]: Dose-dependent effect; Activity [4]: Non-toxic; Activity [13]: Toxic; Activity [6]: Active; Activity [8]: Non-toxic; Activity [9]: Active; Activity [10]: Active; Activity [11]: Active |
| > 100 | Cc1cc(=O)oc2c1ccc1c(O)cccc12 |  |
| > 100 | Cc1cc(=O)oc2c1ccc1c(O)c(C=O)cc(/C=C/C(=O)c3ccccc3)c12 |  |
| > 100 | Cc1cc(=O)oc2c1ccc1c(O)c(C=O)cc(/C=C/C(=O)c3ccc(O)cc3)c12 |  |
| > 100 | Cc1cc(=O)oc2c3c(ccc12)C(=O)/C(=C\NCCN1CCOCC1)C=C3C=O |  |
| > 100 | CCN/C=C1/C=C(C=O)c2c(ccc3c(C)cc(=O)oc23)C1=O |  |
| > 100 | Cc1ccc(C(=O)/C=C/C2=CC(=C/NC(C)(C)C)/C(=O)c3ccc4c(C)cc(=O)oc4c32)c(C)c1 |  |
| > 100 | CCCCCCCN/C=C1/C=C(C=O)c2c(ccc3c(C)cc(=O)oc23)C1=O |  |
| > 100 | COc1ccc(C(=O)/C=C/c2cc(C=O)c(O)c3ccc4c(C)cc(=O)oc4c23)cc1 |  |
| > 100 | CCCCN/C=C1C=C(/C=C/C(=O)c2ccc(C)cc2C)c2c(ccc3c(C)cc(=O)oc23)C/1=O |  |
| > 100 | CCN/C=C1C=C(/C=C/C(=O)c2ccc(C)cc2C)c2c(ccc3c(C)cc(=O)oc23)C/1=O |  |
| > 100 | COc1ccc(C(=O)/C=C/C2=CC(=C/NC(C)C)/C(=O)c3ccc4c(C)cc(=O)oc4c32)cc1 |  |
| 21 | Cc1ccc(C(=O)/C=C/C2=CC(=C/NC(C)C)/C(=O)c3ccc4c(C)cc(=O)oc4c32)cc1 |  |
